Laboratory results published in ChEMBL document CHEMBL2010655, “Chemical constituents from the aerial parts of Aster koraiensis with protein glycation and aldose reductase inhibitory activities” (J Nat Prod, 2012).

How the values were obtained:
[1] = target: Aldo-keto reductase family 1 member B1 (Rattus norvegicus, UniProt P07943); experiment: Inhibition of Sprague-Dawley rat lens aldose reductase
[2] = Inhibition of advanced glycation end-products formation after 14 days by spectrofluorimetry; format: physicochemical
In short: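 Glycation end-product formation measured by an established literature method. Fluorescent reaction products read spectrofluorometrically after a 14-day incubation. Aminoguanidine served as the positive control. Triplicate experiments, reported as mean ± SD. IC50 calculated from the dose–inhibition curve.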

| Compound | IC50 [1] | IC50 [2] |
| --- | --- | --- |
| C[C@@H]1O[C@@H](OC[C@H]2O[C@@H](Oc3c(-c4ccc(O)cc4)oc4cc(O)cc(O)c4c3=O)[C@H](O)[C@@H](O)[C@@H]2O)[C@H](O)[C@H](O)[C@H]1O [NICOTIFLOROSIDE] | 11.3 µM | > 50 µM |
| N=C(N)NN [PIMAGEDINE] | > 30 µM | 966 µM |
| COc1cc(-c2oc3cc(O)cc(O)c3c(=O)c2O[C@@H]2O[C@H](CO)[C@@H](O)[C@H](O)[C@H]2O)ccc1O (stereo in doubt; 7) | 9.3 µM | 44.4 µM |
| O=C(/C=C/c1ccc(O)c(O)c1)O[C@H]1[C@H](O)C[C@](O)(C(=O)O)C[C@H]1OC(=O)/C=C/c1ccc(O)c(O)c1 | 2.3 µM | 6.4 µM |
| C=CCCCCC/C=C/[C@H](O)C#CC#C[C@@H](O)[C@H](C)O [GYMNASTERKOREAYNE E] | > 30 µM | > 50 µM |
| CC(/C=C1\SC(=S)N(CC(=O)O)C1=O)=C\c1ccccc1 | – | > 50 µM |
| O=c1c(O[C@@H]2O[C@H](CO)[C@@H](O)[C@H](O)[C@H]2O)c(-c2ccc(O)c(O)c2)oc2cc(O)cc(O)c12 [ISOQUERCETIN] | 4.4 µM | 9.2 µM |
| CC1=CC[C@H](O)[C@]2(C)[C@H]1[C@@H](O[C@@H]1O[C@H](CO)[C@@H](O)[C@H](O)[C@H]1O)[C@H](C(C)(C)O)C[C@H]2OC(=O)/C=C/c1ccc(O)cc1 | > 30 µM | > 50 µM |
| O=c1c(O[C@@H]2OC[C@H](O)[C@H](O)[C@H]2O)c(-c2ccc(O)c(O)c2)oc2cc(O)cc(O)c12 [GUAJAVERIN] | 0.32 µM | 9 µM |
| C=C(CO[C@@H]1O[C@H](CO)[C@@H](O)[C@H](O)[C@H]1O)[C@H]1Oc2cc(C(C)=O)c(O)cc2[C@@H]1OC | > 30 µM | > 50 µM |
| CC[C@H](/C=C/[C@@H](C)[C@H]1CC[C@H]2C3=CC[C@H]4C[C@@H](O)CC[C@]4(C)[C@H]3CC[C@]12C)C(C)C | > 30 µM | > 50 µM |
| COc1cc(-c2oc3cc(O)cc(O)c3c(=O)c2O[C@@H]2O[C@H](CO[C@@H]3O[C@@H](C)[C@H](O)[C@@H](O)[C@H]3O)[C@@H](O)[C@H](O)[C@H]2O)ccc1O [NARCISSIN] | 12.1 µM | > 50 µM |
| O=C(/C=C/c1ccc(O)c(O)c1)O[C@@H]1C[C@](O)(C(=O)O)C[C@@H](O)[C@H]1O [CHLOROGENIC ACID] | 0.95 µM | > 50 µM |
| C=CCc1ccc(O[C@@H]2O[C@H](CO)[C@@H](O)[C@H](O)[C@H]2O)c(OC)c1 [CITRUSIN C] | > 30 µM | > 50 µM |
| O=C(/C=C/c1ccc(O)c(O)c1)O[C@@H]1C[C@](O)(C(=O)O)C[C@@H](OC(=O)/C=C/c2ccc(O)c(O)c2)[C@H]1O | – | 6.6 µM |
| C/C=C/C#CC#CCCCO[C@@H]1O[C@H](CO)[C@@H](O)[C@H](O)[C@H]1O | > 30 µM | > 50 µM |
| CC1=CC[C@@H](O)[C@]2(C)[C@@H](OC(=O)/C=C/c3ccc(O)cc3)C[C@@H](C(C)C)[C@@H](O[C@@H]3O[C@H](CO)[C@@H](O)[C@H](O)[C@H]3O)[C@@H]12 | > 30 µM | > 50 µM |
| CC[C@H](CC[C@@H](C)[C@H]1CC[C@H]2[C@@H]3CC=C4C[C@@H](O[C@@H]5O[C@H](CO)[C@@H](O)[C@H](O)[C@H]5O)CC[C@]4(C)[C@H]3CC[C@]12C)C(C)C [SITOGLUSIDE] | > 30 µM | > 50 µM |
| C/C=C/C#CC#C[C@H](O)CCO [GYMNASTERKOREAYNE A] | > 30 µM | > 50 µM |
